The text below walks through data of ChEMBL document CHEMBL5034016 (J Med Chem, 2021).

The structures appear in SMILES notation.

A short description of data set [1]: Selectivity index, ratio of CC50 for human RD cells to EC50 for antiviral activity against Enterovirus A71 infected in human RD cells. The format is toxicity, cell-based. The following applies: read-out: Ratio CC50/EC50.
Data set [2] has as its system rhinovirus A2. The data set is described as follows: Antiviral activity against Human rhinovirus 2 infected in HeLa cells assessed as reduction in virus induced cytopathic effect. It counts as functional, organism-based. The note with it: Rhinovirus A.
Data set [3] relates to rhinovirus B14. The data set can be described thus: Antiviral activity against Human rhinovirus 14 infected in HeLa cells assessed as reduction in virus induced cytopathic effect. It counts as functional, organism-based. The following applies: Rhinovirus B. (Protection from cytopathic effect is a common read-out in antiviral testing.)
The test system of data set [4] is Human immunodeficiency virus 1. The data set is described as follows: Inhibition of HIV-1 gp120 interaction with human CD4 assessed as inhibition of viral entry at 10 to 40 nM by SPR analysis relative to control. The note with it: dose 10-40 nM. Summed up: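 His-CD4 (2 μg/mL) was captured on a Ni-chelated chip (0.5 mM NiCl2 activation). 25 nM gp120 premixed with compound (10 000 to 10 nM, fourfold steps) was injected for 2 min over reference and analysis channels. Binding % used the maximum response at end of injection relative to 25 nM gp120 alone. Regeneration was with 350 mM EDTA. Run in triplicate.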
Background: Surface plasmon resonance follows binding to a sensor surface in real time, without labels.

The nature of data set [5]: Inhibition of human mAb clone 2G12 binding to HIV1 gp120 expressed in human MT4 cells by flow cytometry analysis. It counts as cell-based, Human immunodeficiency virus 1. For orientation: Flow cytometry measures light scatter and fluorescence of single cells or particles in a stream.
A short description of data set [6]: Inhibition of mouse mAb clone 9305 binding to HIV1 gp120 expressed in human MT4 cells by flow cytometry analysis. It counts as cell-based, Human immunodeficiency virus 1.
The subject of data set [7] is Human immunodeficiency virus 1. The data set is described as follows: Inhibition of HIV-1 gp120 interaction with human CD4 assessed as fold change in inhibition of viral entry at 10 to 40 nM by SPR analysis relative to AL-471. The note with it: dose 10-40 nM. Summed up:
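His-CD4 at 2 μg/mL captured on a NiCl2-activated chip channel, with a reference channel alongside. 25 nM gp120 premixed with compound, 10 000 to 10 nM in fourfold steps, injected 2 min over both channels. Surface regenerated with 350 mM EDTA. Binding % from maximum response at injection end versus gp120 alone. Triplicate experiments.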

For data set [8], the system named is Human immunodeficiency virus 1. The data set can be described thus: Potency index, ratio of AL-471 EC50 to test compound EC50 for anti-HIV activity against HIV-1 NL4.3 infected in human MT4 cells assessed as reduction in virus-indued cytopathic effect preincubated with cells for 30 mins followed by viral infection and measured after 5 days by MTS assay. It counts as functional. The following applies: time 120.5 hrs.

The test system of data set [9] is Human immunodeficiency virus 1. The data set is described as follows: Binding affinity to CM5 sensor chip immobilized recombinant HIV-1 gp120 assessed as association constant at 12.5 to 0.1 uM by SPR analysis. The following applies: dose 12.5-0.1 µM.
The test system of data set [10] is Human immunodeficiency virus 1. The data set is described as follows: Potency index, ratio of AL-471 Kd to test compound Kd for binding affinity to CM5 sensor chip immobilized recombinant HIV-1 gp120 at 12.5 to 0.1 uM measured for 4 mins by SPR analysis. The following applies: dose 12.5-0.1 µM.

Turning to `O=C(CCOCC(COCCC(=O)NC(Cc1c(-c2cc(C(=O)O)cc(C(=O)O)c2)[nH]c2c(-c3cc(C(=O)O)cc(C(=O)O)c3)cccc12)C(=O)O)(COCCC(=O)NC(Cc1c(-c2cc(C(=O)O)cc(C(=O)O)c2)[nH]c2c(-c3cc(C(=O)O)cc(C(=O)O)c3)cccc12)C(=O)O)COCCC(=O)NC(Cc1c(-c2cc(C(=O)O)cc(C(=O)O)c2)[nH]c2c(-c3cc(C(=O)O)cc(C(=O)O)c3)cccc12)C(=O)O)NC(Cc1c(-c2cc(C(=O)O)cc(C(=O)O)c2)[nH]c2c(-c3cc(C(=O)O)cc(C(=O)O)c3)cccc12)C(=O)O` (stereo not given), the selectivity ratio in [1] amounted to 2500. Moreover, the EC50 in data set [2] and in [3] was more than 50 µM throughout. For the same compound, the inhibition in [4] was determined as 50%. The IC50 in data set [5] and in data set [6] was more than 100 µM throughout. Besides, the fold change (FC) in data set [7] amounted to 16. Moreover, in data set [8], the “Ratio EC50” value was determined as 3.5. Also, the ka in data set [9] was 3.34 10^3/M/s. Also, the Ratio in [10] amounted to 6.

In general, EC50 refers to the midpoint of the concentration-response curve. For orientation: inhibition means the change of the read-out against control, counted positive when it falls. As usually defined, the IC50 is the midpoint of a concentration-inhibition curve. A higher IC50 goes with lower potency.
